Measured values: ChEMBL document CHEMBL1157237, “Methanolysis products of disorazole A1” (J Nat Prod, 2006)

What was measured:
Format in all cases: functional, cell-based
A549 = experiment: Antiproliferative activity against human A549 cells after 72 hrs by celltitre assay; settings: A549, 72 h
Outline: (§1)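 Cells grown in RPMI 1640 with 10% FBS at 37 °C under 5% CO2, seeded in duplicate at about 5000 cells/well and left 24 h. Compounds then added as 10-fold serial dilutions for 72 h. Viability read by CellTiter-Glo luminescence. IC50 taken as the concentration giving 50% inhibition of cell growth.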

CCRF-CEM [1] = experiment: Antiproliferative activity against human multidrug-resistant P-glycoprotein expressing CCRF-CEM/PTX cells after 72 hrs by celltitre assay
Outline: (§2)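 Cultured in RPMI 1640 with 5% FBS at 37 °C and 5% CO2. Seeded in duplicate at about 5000 cells/well and incubated 24 h before 10-fold serial compound dilutions were added for 72 h. Viability measured by CellTiter-Glo luminescence. IC50 = concentration inhibiting growth by 50%.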

[2] = Antiproliferative activity against human multidrug-resistant P-glycoprotein expressing NCI/ADR cells after 72 hrs by celltitre assay; settings: NCI/ADR-RES; outline: as §1
CCRF-CEM [3] = experiment: Antiproliferative activity against human CCRF-CEM cells after 72 hrs by celltitre assay; outline: as §2
MCF7 = experiment: Antiproliferative activity against human MCF7 cells after 72 hrs by celltitre assay; settings: MCF7, 72 h; outline: as §1

Row | IC50 (A549) [nM] | IC50 (CCRF-CEM [1]) [nM] | IC50 (CCRF-CEM [3]) [nM] | IC50 (MCF7) [nM] | SMILES | IC50 [2] [nM]
1 | 0.25 | 0.24 | 0.11 | 0.24 | C/C=C/[C@H](O)C(C)(C)[C@@H]1C\C=C/C=C\C=C\[C@H](OC)Cc2nc(co2)C(=O)O[C@H](C(C)(C)[C@@H](O)/C=C/C)C/C=C\[C@@H](O)C(OC)/C=C/C=C\c2nc(co2)C(=O)O1 (stereo not given in full) | 2.8
2 | 0.73 | 1.3 | 0.33 | 0.62 | C/C=C/[C@H](O)C(C)(C)[C@@H]1C\C=C/C=C\C=C\[C@H](OC)Cc2nc(co2)C(=O)O[C@H](C(C)(C)[C@@H](O)/C=C/C)C/C=C\[C@@H](O)/C=C/C(OC)/C=C\c2nc(co2)C(=O)O1 (stereo not given in full) | 28

Row | SMILES | IC50 (A549) [nM] | IC50 (CCRF-CEM [1]) [nM] | IC50 (CCRF-CEM [3]) [nM] | IC50 (MCF7) [nM] | IC50 [2] [nM]
3 | C/C=C/[C@H](O)C(C)(C)[C@@H]1C\C=C/C=C\C=C\[C@H](OC)Cc2nc(co2)C(=O)O[C@H](C(C)(C)[C@@H](O)/C=C/C)C/C=C\[C@H]2O[C@H]2/C=C/C=C\c2nc(co2)C(=O)O1 [DISORAZOLE A1] | 0.31 | 0.066 | 0.07 | 0.25 | 0.52
